Data set [1] concerns serum DNAse. The settings on record: cited from earlier work.
The subject of data set [2] is liver. Also on record: species or system mice. The settings on record: mouse, in vivo.
The test system of data set [3] is liver hepatocytes (luciferase expression). Put plainly: HD-stimulated / direct HD luciferase gene expression in liver. The class given is in vivo, mice. The conditions noted are these: for fold increase of expression on substitution for the PEG-peptide five Lys shorter: 80 nmol PEG-peptide, 1 μg pGL3, HD-stimulation at 1 hour. Summed up: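 Triplicate mice received 1 μg pGL3 polyplex with 10, 40 or 80 nmol PEG-peptide in 100 μL HBM by tail vein. After 1 h circulation, 1.8 mL saline (per 20 g mouse) was given hydrodynamically over 5 s by tail vein. Liver bioluminescence was imaged 24 h later and analysed as log10 values. Controls: naked pGL3 with HD at 5 min, and direct HD of pGL3.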

Data set [4] concerns scavenger receptors (liver uptake of 125I-pGL3 polyplexes). The data set is described as follows: Inhibition of liver uptake of 125I-pGL3 polyplexes by excess PEG-peptide. The class given is in vivo. The settings on record: mice, PEG 5 kDa peptides dosed in excess (not shown).

Take PEG5kDa-Cys-Trp-Lys18: the “resistance of polyplexes to metabolism by serum DNAse in vitro” value in data set [1] was “resisted metabolism by serum DNAse in vitro”.

As for PEG30kDa-Cys-Trp-Lys25, in data set [2], the “maximal percent of polyplex dose taken up by liver” value is approximately 30% and the “percent of polyplex dose taken up by liver” value was “approximately 16%”. Moreover, the “fold increase of expression on substitution for the PEG-peptide five Lys shorter” value in data set [3] is 5 fold. In addition, the “fold increase of expression (over 10 nmol dose)” value in data set [3] (1 μg pGL3 polyplex with 40 nmol PEG-peptide, HD-stimulation at 1 hour) is 100 fold. Besides, the “further fold improvement of expression (over 40 nmol dose)” value in data set [3] (1 μg pGL3 polyplex with 80 nmol PEG-peptide, HD-stimulation at 1 hour) was 15 fold.

As for PEG30kDa-Cys-Trp-Lys20, in data set [3], the “fold increase of expression on substitution for the PEG-peptide five Lys shorter” value is listed as 5 fold.

Consider PEG5kDa-Cys-Trp-Lys15, for which, in data set [4], the “inhibition of polyplex uptake into the liver when dosed in excess” value is on record as “failed to inhibit polyplex uptake into the liver”.

(Values after paper PMC4837691 (Molecular pharmaceutics, 2015).)
